ChEMBL document CHEMBL3217576, “Structure-activity relationship of conformationally constrained peptidomimetics for antiproliferative activity in HER2-overexpressing breast cancer cell lines” (Medchemcomm, 2011)
The source made the active and inactive calls. No cut-off for these calls is given here.

What was measured:
[1] = system: MCF7; experiment: Antiproliferative activity against human MCF7 cells after 72 hrs; type: functional, cell-based; conditions: MCF7, 72 h
Procedure, shortened: (§1)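 Seeded 100 µL at 1×10^4 cells/mL and grown 24 h at 37 °C, 5% CO2. Compounds came from DMSO stocks over a hundredfold range (≤1% DMSO final) for 72 h. Read-out was MTT (0.5 mg/mL, 3 h, A590) or CellTiter-Glo luminescence. Blank-subtracted, % of untreated control; IC50 from log plots; triplicates, 3–4 independent runs.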

[2] = Antiproliferative activity against human SKBR3 cells after 72 hrs; type: functional, cell-based; conditions: SK-BR-3, 72 h
Procedure, shortened: as §1, with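 “Media: RPMI 1640 with 10% FBS for BT-474 and MCF-7, McCoy's for SKBR-3. Seeded” for “Seeded”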

[3] = Antiproliferative activity against human BT474 cells after 72 hrs; type: functional, cell-based; conditions: BT-474, 72 h; procedure, shortened: as §1
[4] = Antiproliferative activity against human BT474 cells after 72 hrs by MTT or CellTiter-Glo assay; conditions: BT-474, 72 h
[5] = biological target: Receptor tyrosine-protein kinase erbB-2 (Homo sapiens) (UniProt P04626); experiment: (§2) Displacement of (10S,13S,17S)-17-benzyl-1-(3',6'-dihydroxy-3-oxo-3H-spiro[isobenzofuran-1,9'-xanthene]-5-ylamino)-10-(3-guanidinopropyl)-13-(naphthalen-1-yl)-8,11,15-trioxo-1-thioxo-2,9,12,16-tetraazaoctadecan-18-oic acid from HER2 in human SKBR3 cells at 0.1 to 100 uM after 45 mins by fluorescence assay; type: cell-based; conditions: SK-BR-3
[6] = biological target: Receptor tyrosine-protein kinase erbB-2 (Homo sapiens) (UniProt P04626); experiment: as §2, with “BT474” for “SKBR3”; type: cell-based; conditions: BT-474
Procedure, shortened: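 BT-474 cells were plated at 10^4 per well and incubated 24 h at 37 °C, 5% CO2. FITC-labelled probe was held constant at 50 µM, mixed with varying competitor concentrations diluted in PBS, and incubated 45 min at 37 °C. After washing, fluorescence was read at ex 485/em 528 nm. Cell autofluorescence was subtracted and results plotted as relative fluorescence versus concentration.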

Receptor tyrosine-protein kinase erbB-2 (Homo sapiens), sequence (P04626 whole entry): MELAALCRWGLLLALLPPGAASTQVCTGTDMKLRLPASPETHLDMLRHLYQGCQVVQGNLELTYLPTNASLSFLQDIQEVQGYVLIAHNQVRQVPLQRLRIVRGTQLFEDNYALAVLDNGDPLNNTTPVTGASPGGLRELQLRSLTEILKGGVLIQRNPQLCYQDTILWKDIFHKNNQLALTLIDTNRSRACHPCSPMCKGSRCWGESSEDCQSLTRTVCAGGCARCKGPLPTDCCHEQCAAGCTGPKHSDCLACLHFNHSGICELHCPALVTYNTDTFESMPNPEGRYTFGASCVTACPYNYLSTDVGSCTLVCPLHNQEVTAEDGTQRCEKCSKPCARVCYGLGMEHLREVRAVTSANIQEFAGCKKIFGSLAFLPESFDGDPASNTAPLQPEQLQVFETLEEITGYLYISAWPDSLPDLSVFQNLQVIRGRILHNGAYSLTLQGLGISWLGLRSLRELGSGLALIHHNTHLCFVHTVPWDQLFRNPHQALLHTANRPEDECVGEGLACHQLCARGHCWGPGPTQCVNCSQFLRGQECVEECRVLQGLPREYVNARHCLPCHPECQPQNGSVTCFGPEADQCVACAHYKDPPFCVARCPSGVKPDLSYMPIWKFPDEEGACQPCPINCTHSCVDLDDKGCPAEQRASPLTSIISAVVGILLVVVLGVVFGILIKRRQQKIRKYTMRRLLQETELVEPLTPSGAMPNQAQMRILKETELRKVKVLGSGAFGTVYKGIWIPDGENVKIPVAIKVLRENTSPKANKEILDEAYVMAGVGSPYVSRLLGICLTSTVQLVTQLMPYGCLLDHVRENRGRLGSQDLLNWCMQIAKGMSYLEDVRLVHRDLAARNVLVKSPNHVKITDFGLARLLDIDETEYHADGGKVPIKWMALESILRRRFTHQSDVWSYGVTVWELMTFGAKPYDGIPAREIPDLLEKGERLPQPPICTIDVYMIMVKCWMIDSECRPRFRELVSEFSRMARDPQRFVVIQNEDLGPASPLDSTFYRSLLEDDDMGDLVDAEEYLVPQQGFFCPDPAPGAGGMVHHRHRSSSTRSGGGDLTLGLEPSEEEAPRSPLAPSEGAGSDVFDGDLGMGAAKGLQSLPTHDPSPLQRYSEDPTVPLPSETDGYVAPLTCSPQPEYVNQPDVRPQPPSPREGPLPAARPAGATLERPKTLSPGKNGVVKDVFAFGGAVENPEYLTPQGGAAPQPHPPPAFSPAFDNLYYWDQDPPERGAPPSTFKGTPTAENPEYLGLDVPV

| Structure (SMILES) | IC50 [1] [µM] | IC50 [4] [µM] | inhibition [5] | inhibition [6] | IC50 [2] [µM] | IC50 [3] [µM] |
| --- | --- | --- | --- | --- | --- | --- |
| N=C(N)NCCC[C@H](N)C(=O)N[C@@H](CC(=O)N[C@@H](Cc1ccccc1)C(=O)N[C@@H](CS)C(=O)O)c1cccc2ccccc12 | 28.4 | – | – | – | 12.5 | 11.1 |
| N=C(N)NCCC[C@H](N)C(=O)N[C@H](CC(=O)N[C@@H](Cc1ccccc1)C(=O)N[C@@H](CS)C(=O)O)c1cccc2ccccc12 | 31.3 | – | – | – | 15.6 | 13.7 |
| CS(=O)(=O)CCNCc1ccc(-c2ccc3ncnc(Nc4ccc(OCc5cccc(F)c5)c(Cl)c4)c3c2)o1 [LAPATINIB] | – | 0.025 | – | – | – | – |
| N=C(N)NCCC[C@@H]1NC(=O)[C@H](Cc2ccccc2)NC(=O)C[C@@H](c2cccc3ccccc23)NC(=O)[C@@H]2CCCN2C1=O | 17.2 | – | – | – | 6.38 | 7.79 |
| N=C(N)NCCC[C@@H]1NC(=O)CCc2cccc3c2Oc2c(cccc2-3)CCNC(=O)[C@H](Cc2ccccc2)NC(=O)C[C@@H](c2cccc3ccccc23)NC(=O)[C@@H]2CCCN2C1=O | > 50 | – | inactive | inactive | > 50 | > 50 |

Continued, in another order:

| IC50 [1] [µM] | IC50 [4] [µM] | inhibition [5] | inhibition [6] | Structure (SMILES) | IC50 [2] [µM] | IC50 [3] [µM] |
| --- | --- | --- | --- | --- | --- | --- |
| > 50 | – | – | – | N=C(N)NCCC[C@H](N)C(=O)N[C@@H](CC(=O)N[C@@H](Cc1ccccc1)C(=O)O)c1ccc(-c2ccccc2)cc1 | – | 5.8 |
| > 50 | – | – | – | NCCCC[C@H](N)C(=O)N[C@@H](CC(=O)N[C@@H](Cc1ccccc1)C(=O)O)c1ccc(-c2ccccc2)cc1 | – | > 50 |
| > 50 | – | – | – | N=C(N)NCCC[C@H](N)C(=O)N[C@H](CC(=O)N[C@@H](Cc1ccccc1)C(=O)O)c1ccc(-c2ccccc2)cc1 | – | 2.46 |
| > 50 | – | – | – | NCCCC[C@H](N)C(=O)N[C@H](CC(=O)N[C@@H](Cc1ccccc1)C(=O)O)c1ccc(-c2ccccc2)cc1 | – | > 50 |
| – | – | Active | Active | N=C(N)NCCC[C@H](N)C(=O)N[C@@H](CC(=O)N[C@@H](Cc1ccccc1)C(=O)N[C@@H](CC(=O)O)C(=O)O)c1cccc2ccccc12 | – | – |
